Data taken from ChEMBL document CHEMBL4033790, “Design and Synthesis of Novel Deuterated Ligands Functionally Selective for the γ-Aminobutyric Acid Type A Receptor (GABAAR) α6 Subtype with Improved Metabolic Stability and Enhanced Bioavailability” (J Med Chem, 2018).
In brackets after ≈: the same amount, converted by molar mass. Activity calls are given as the source filed them. The calls are words filed in the database; no cut-off is given here.

Experiments:
[1] = biological target: Voltage-gated inwardly rectifying potassium channel KCNH2 (Homo sapiens, UniProt Q12809); assay: Displacement of [3H]-dofetilide from human ERG expressed in HEK cell membranes at >10 uM after 60 to 90 mins by scintillation counting
[2] = Solubility of the compound in 0.01M HCl at pH 2 after 2 hrs by LC-MS analysis; type: physicochemical; details: buffer, pH 2, 2 h
In short: (§1)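 10 mg compound dissolved in 2 mL DMAC; 10 μL of this added to 2 mL DI water (pH 7, sonicated) or 2 mL 0.01 M aq HCl (pH 2), held 2 h at 37 °C. Filtered through 0.45 micron filter, then quantified by LC-MS in SIM mode against calibration curves of standards in DMAC (n = 5); n=3.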

[3] = Metabolic stability in mouse liver microsomes assessed as parent compound remaining at 10 uM after 60 mins by LC-MS analysis; type: ADME, microsome; details: read-out: Stability
In short: (§2)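 The 60 min samples of the microsomal incubation (10 μM compound, human or mouse liver microsomes at 0.5 mg/mL, NADPH regenerating system, 37 °C) were analysed by LC-MS. Detection used SIM mode with dual ESI/APCI ionization, calibrated to the retention times and masses of the parent and its O-demethylated metabolites. Peak intensities were measured.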

[4] = test system: HEK-293T; assay: Cytotoxicity against HEK293T cells assessed as reduction in cell viability up to 400 uM after 48 hrs by CellTiter-Glo assay; type: cell-based; details: human
In short: (§3)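 HEK293T and HepG2 cells grown in high-glucose DMEM with non-essential amino acids, 10 mM HEPES, penicillin/streptomycin and 10% heat-inactivated FBS. Cells were harvested with trypsin and plated; compound was pin-transferred 3 h later. Incubation was 48 h, then CellTiter-Glo luminescence was read. Controls were DMSO (negative) and a cytotoxic aminoketone (positive). Quadruplicates, three independent runs, normalized to controls, nonlinear regression.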

[5] = Metabolic stability in human liver microsomes assessed as parent compound remaining at 10 uM after 60 mins by LC-MS analysis; type: ADME, microsome; details: read-out: Stability; in short: as §2
[6] = Aqueous solubility of the compound in DI water at pH 7 after 2 hrs by LC-MS analysis; type: physicochemical; details: buffer, pH 7, 2 h; in short: as §1
[7] = test system: Mus musculus; assay: Neurotoxicity in Swiss Webster mouse assessed as induction of motor impairment at 40 mg/kg administered via oral gavage measured after 10 to 60 mins by rotarod method; type: toxicity, organism-based; details: in vivo
In short: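 Female mice were given a single oral gavage dose of 40 mg/kg, either in 50% PBS/40% propylene glycol/10% DMSO or, for poorly soluble compounds, in 2% polyethylene glycol plus 2.5% hydroxymethyl cellulose. Rotarod performance was tested 10, 30 and 60 min after dosing, with diazepam 5 mg/kg as positive control.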

[8] = test system: HepG2; assay: Cytotoxicity against human HepG2 cells assessed as reduction in cell viability up to 400 uM after 48 hrs by CellTiter-Glo assay; type: cell-based; details: hepg2, 48 h; in short: as §3
[9] = biological target: GABA-A receptor; alpha-6/beta-3/gamma-2 (Homo sapiens) (UniProt P18507+P28472+Q16445); assay: Positive allosteric modulation of GABA-A receptor alpha6beta3gamma2 (unknown origin) expressed in Xenopus laevis oocytes assessed as potentiation of EC3 GABA induced currents up to 10 uM at -60 mV holding potential by electrophysiological method; type: cell-based
In short: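 Stage 5–6 defolliculated Xenopus oocytes were injected with 2.5 ng total mRNA per oocyte: α1, α2, α3 or α5 with β3 and γ2 at 1:1:5, and α4 or α6 with β3 and γ2 at 3:1:5. Oocytes were kept ≥36 h at 18 °C in NDE medium before recording. Compounds were co-applied with GABA titrated to EC3-5 for each oocyte. Curves were fitted with the Hill equation; mean ± SEM from ≥3 oocytes across two batches.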

[10] = test system: Liver; assay: Half life in mouse liver microsomes at 10 uM by LC-MS/MS analysis; type: ADME, microsome
In short: (§4)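 Compound at 10 μM final was preincubated 5 min at 37 °C with NADPH regenerating system in phosphate buffer, pH 7.4. Human or mouse liver microsomes (0.5 mg/mL protein) were added to start the reaction. Samples were taken at 0 (no microsomes) and 10–60 min and measured by LC-MS/MS against an internal standard. Half-life = 0.693/k, with k the slope of ln peak-area ratio versus time. Three experiments, each in duplicate.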

[11] = test system: Liver; assay: Half life in human liver microsomes at 10 uM by LC-MS/MS analysis; type: ADME, microsome; in short: as §4
[12] = organism: Rattus norvegicus; assay: Displacement of [3H]-flunitrazepam from rat brain GABA-A receptor benzodiazepine site […] at 10 uM after 60 to 90 mins by scintillation counting
[13] = biological target: 5-hydroxytryptamine receptor 2B (Homo sapiens) (UniProt P41595); assay: Displacement of [3H]-LSD from human recombinant 5HT2B receptor expressed in HEK293 cells at 10 uM after 60 to 90 mins by scintillation counting; type: cell-based; details: tested as the 2H-labelled form
[14] = biological target: 5-hydroxytryptamine receptor 7 (Homo sapiens) (UniProt P34969); assay: Displacement of [3H]-LSD from human recombinant 5HT7 receptor expressed in HEK293 cells at 10 uM after 60 to 90 mins by scintillation counting; type: cell-based; details: tested as the 2H-labelled form
[15] = biological target: Mu-type opioid receptor (Homo sapiens) (UniProt P35372); assay: Displacement of [3H]-DAMGO from human recombinant MOR expressed in HEK293 cells at 10 uM after 60 to 90 mins by scintillation counting; type: cell-based; details: tested as the 2H-labelled form
[16] = biological target: T1, 5-hydroxytryptamine receptor 2C (Homo sapiens) (UniProt P28335); assay: Displacement of [3H]-mesulergine from human recombinant 5HT2C receptor expressed in HEK293T cells at 10 uM after 60 to 90 mins by scintillation counting; type: cell-based; details: HEK-293T, tested as the 2H-labelled form
T1 sequence (whole entry): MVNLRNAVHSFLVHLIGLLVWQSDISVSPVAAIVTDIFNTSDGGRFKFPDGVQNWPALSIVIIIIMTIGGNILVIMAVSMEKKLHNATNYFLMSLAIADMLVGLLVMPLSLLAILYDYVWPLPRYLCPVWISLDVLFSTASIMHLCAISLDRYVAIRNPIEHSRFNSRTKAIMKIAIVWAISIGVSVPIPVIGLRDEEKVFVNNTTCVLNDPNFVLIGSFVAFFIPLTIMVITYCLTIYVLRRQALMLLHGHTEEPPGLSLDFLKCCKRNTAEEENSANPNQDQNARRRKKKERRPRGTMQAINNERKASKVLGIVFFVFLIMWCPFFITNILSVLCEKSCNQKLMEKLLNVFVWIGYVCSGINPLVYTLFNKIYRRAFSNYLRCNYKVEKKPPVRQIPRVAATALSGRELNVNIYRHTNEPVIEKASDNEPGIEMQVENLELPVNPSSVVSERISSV

Chain of Voltage-gated inwardly rectifying potassium channel KCNH2 (Q12809 whole entry): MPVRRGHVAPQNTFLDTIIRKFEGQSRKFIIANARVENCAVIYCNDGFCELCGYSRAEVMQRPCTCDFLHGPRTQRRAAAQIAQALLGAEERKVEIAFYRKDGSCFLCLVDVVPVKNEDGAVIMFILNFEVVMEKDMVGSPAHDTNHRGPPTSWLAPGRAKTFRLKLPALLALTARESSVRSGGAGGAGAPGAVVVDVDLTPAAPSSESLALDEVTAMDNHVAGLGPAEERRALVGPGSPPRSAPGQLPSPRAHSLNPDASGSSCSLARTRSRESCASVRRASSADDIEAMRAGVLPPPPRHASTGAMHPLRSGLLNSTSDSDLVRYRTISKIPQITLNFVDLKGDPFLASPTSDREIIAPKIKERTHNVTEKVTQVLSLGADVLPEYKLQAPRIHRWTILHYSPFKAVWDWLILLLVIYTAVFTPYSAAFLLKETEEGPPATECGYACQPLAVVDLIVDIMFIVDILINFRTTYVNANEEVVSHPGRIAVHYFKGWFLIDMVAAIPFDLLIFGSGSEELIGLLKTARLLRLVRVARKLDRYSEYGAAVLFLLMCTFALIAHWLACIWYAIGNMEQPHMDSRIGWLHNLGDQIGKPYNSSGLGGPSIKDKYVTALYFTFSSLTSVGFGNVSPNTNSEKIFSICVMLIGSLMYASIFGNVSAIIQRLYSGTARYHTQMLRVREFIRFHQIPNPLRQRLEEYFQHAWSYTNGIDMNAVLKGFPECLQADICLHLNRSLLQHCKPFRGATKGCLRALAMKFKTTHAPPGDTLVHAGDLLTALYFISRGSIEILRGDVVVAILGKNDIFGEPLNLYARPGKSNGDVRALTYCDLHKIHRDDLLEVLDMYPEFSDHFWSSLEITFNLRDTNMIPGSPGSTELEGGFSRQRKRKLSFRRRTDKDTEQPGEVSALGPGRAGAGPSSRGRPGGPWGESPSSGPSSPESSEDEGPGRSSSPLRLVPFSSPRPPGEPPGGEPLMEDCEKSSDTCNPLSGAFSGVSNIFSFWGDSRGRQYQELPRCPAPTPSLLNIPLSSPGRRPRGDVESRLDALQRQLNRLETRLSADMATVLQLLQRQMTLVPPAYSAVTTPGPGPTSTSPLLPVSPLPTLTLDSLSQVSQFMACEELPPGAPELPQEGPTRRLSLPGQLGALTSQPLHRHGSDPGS
Chain of Mu-type opioid receptor (Homo sapiens) (P35372 whole entry): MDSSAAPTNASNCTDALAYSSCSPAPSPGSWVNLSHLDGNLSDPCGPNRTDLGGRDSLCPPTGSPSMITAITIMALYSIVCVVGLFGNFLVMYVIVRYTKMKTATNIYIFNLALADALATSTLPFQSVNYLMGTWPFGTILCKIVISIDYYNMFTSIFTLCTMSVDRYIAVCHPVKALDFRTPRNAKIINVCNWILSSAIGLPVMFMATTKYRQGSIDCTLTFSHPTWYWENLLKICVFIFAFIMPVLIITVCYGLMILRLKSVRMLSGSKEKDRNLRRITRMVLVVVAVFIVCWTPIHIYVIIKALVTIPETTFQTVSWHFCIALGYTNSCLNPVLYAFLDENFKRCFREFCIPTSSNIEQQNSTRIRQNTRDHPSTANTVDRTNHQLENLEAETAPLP
Chain of 5-hydroxytryptamine receptor 7 (Homo sapiens) (P34969 whole entry): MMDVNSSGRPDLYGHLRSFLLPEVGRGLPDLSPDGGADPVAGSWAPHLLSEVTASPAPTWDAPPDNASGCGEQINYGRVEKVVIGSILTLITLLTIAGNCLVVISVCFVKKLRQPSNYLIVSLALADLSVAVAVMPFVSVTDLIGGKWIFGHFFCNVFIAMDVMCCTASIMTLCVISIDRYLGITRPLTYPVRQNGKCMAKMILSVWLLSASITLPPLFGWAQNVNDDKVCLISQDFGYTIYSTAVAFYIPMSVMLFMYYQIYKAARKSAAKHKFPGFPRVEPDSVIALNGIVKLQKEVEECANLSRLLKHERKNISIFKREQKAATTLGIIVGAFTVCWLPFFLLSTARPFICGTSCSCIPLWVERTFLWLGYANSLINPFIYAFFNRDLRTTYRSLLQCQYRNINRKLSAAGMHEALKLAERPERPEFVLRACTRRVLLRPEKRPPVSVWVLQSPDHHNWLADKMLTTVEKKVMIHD
Chain of 5-hydroxytryptamine receptor 2B (Homo sapiens) (P41595 whole entry): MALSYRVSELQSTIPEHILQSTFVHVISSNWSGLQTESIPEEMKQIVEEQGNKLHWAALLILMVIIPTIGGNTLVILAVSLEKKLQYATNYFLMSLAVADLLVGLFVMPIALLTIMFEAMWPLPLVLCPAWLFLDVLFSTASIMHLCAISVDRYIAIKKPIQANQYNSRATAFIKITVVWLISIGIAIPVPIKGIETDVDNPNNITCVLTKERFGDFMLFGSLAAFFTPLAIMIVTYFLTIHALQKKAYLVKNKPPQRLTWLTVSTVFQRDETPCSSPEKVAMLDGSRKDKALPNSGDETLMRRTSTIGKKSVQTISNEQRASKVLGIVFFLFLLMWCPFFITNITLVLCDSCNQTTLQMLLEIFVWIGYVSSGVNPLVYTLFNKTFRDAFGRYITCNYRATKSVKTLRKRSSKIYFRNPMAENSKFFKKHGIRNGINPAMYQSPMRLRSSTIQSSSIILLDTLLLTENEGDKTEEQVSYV

| Structure (SMILES) | inhibition (INH) [1] | remaining at 1 h, 10 µM [3] [%] | remaining at 1 h, 10 µM [5] [%] | Activity [7] | t1/2 [10] [h] | t1/2 [11] [h] | also measured |
| --- | --- | --- | --- | --- | --- | --- | --- |
| [2H]C([2H])([2H])Oc1cccc(-n2nc3c4cc(OC([2H])([2H])[2H])ccc4[nH]cc-3c2=O)c1 | Not Active |  |  |  |  |  |  |
| COc1ccc(-n2nc3c4ccc(Br)cc4[nH]cc-3c2=O)cn1 | Not Active | 93.1 | 93.4 | Non-Toxic |  |  | solubility [2]: 7.2 µM (≈ 2.67 µg/mL); Activity [4]: Non-Toxic; solubility [6]: 7.3 µM (≈ 2.71 µg/mL); Activity [8]: Non-Toxic; Activity ([9]; tested as the 2H-labelled form): Active |
| [2H]C([2H])([2H])Oc1ccccc1-n1nc2c3ccc(OC)cc3[nH]cc-2c1=O | Not Active | 93 | 79.9 |  | 10.9 | 3.5 |  |
| [2H]C([2H])([2H])Oc1ccc(-n2nc3c4cc(Cl)ccc4[nH]cc-3c2=O)cn1 | Not Active | 85.1 | 93 | Non-Toxic |  |  |  |
| [2H]C([2H])([2H])Oc1ccccc1-n1nc2c3ccc(Br)cc3[nH]cc-2c1=O | Not Active | 61.3 | 92.8 |  | 1.5 | 14.2 |  |
| COc1ccc(-n2nc3c4cnc(OC)cc4[nH]cc-3c2=O)cc1 | Not Active | 93 | 91 |  | 12 | 10.6 | solubility [2]: 135.9 µM (≈ 43.8 µg/mL); solubility [6]: 103.7 µM (≈ 33.4 µg/mL); Activity [9]: Active |
| COc1ccc(-n2nc3c4cc(Cl)ccc4[nH]cc-3c2=O)cn1 | Not Active | 85.6 | 91.6 | Non-Toxic |  |  | inhibition [12]: Active; inhibition ([12]; tested as the 2H-labelled form): Active; solubility [2]: 0.9 µM (≈ 0.294 µg/mL); Activity [4]: Non-Toxic; solubility [6]: 0.8 µM (≈ 0.261 µg/mL); Activity [8]: Non-Toxic; Activity ([9]; tested as the 2H-labelled form): inactive |
| COc1ccccc1-n1nc2c3ccc(Br)cc3[nH]cc-2c1=O |  |  |  |  |  |  | inhibition [13]: Active; inhibition ([12]; tested as the 2H-labelled form): Active; inhibition [14]: Active; inhibition [15]: Active; inhibition [16]: Active |
| [2H]C([2H])([2H])Oc1ccc(-n2nc3c4cc(OC([2H])([2H])[2H])ccc4[nH]cc-3c2=O)cc1 | Not Active |  |  |  |  |  |  |
| [2H]C([2H])([2H])Oc1ccc2[nH]cc3c(=O)n(-c4ccccc4OC([2H])([2H])[2H])nc-3c2c1 | Not Active |  |  |  |  |  |  |
| [2H]C([2H])([2H])Oc1cccc(-n2nc3c4ccc(OC)cc4[nH]cc-3c2=O)c1 | Not Active | 91.6 | 81.3 |  | 14.5 | 3.9 |  |
| [2H]C([2H])([2H])Oc1cccc(-n2nc3c4ccc(OC([2H])([2H])[2H])cc4[nH]cc-3c2=O)c1 | Not Active | 90.5 | 89.5 |  | 9.9 | 7.7 | Activity [4]: Non-Toxic; Activity [8]: Non-Toxic |
| [2H]C([2H])([2H])Oc1ccc(-n2nc3c4cc(Cl)ccc4[nH]cc-3c2=O)cc1 | Not Active | 85.5 | 92.2 | Non-Toxic |  |  | Activity [4]: Non-Toxic; Activity [8]: Non-Toxic |
| [2H]C([2H])([2H])Oc1cccc(-n2nc3c4ccc(Br)cc4[nH]cc-3c2=O)c1 | Not Active | 79.5 | 63.5 |  | 3.6 | 1.8 |  |
| COc1ccc2c3nn(-c4ccccc4OC)c(=O)c-3c[nH]c2c1 |  |  |  |  |  |  | inhibition ([12]; tested as the 2H-labelled form): inactive |
| COc1ccccc1-n1nc2c3cc(Cl)ccc3[nH]cc-2c1=O |  |  |  |  |  |  | inhibition ([12]; tested as the 2H-labelled form): Active; Activity ([9]; tested as the 2H-labelled form): inactive |
| [2H]C([2H])([2H])Oc1ccc(-n2nc3c4ccc(Br)cc4[nH]cc-3c2=O)cn1 | Not Active | 98.4 | 97.8 | Non-Toxic |  |  |  |
| [2H]C([2H])([2H])Oc1ccc2c3nn(-c4ccc(OC([2H])([2H])[2H])nc4)c(=O)c-3c[nH]c2c1 |  | 92.5 | 90 | Non-Toxic | 14.5 | 9.8 |  |
| [2H]C([2H])([2H])Oc1ccc2c3nn(-c4ccccc4OC([2H])([2H])[2H])c(=O)c-3c[nH]c2c1 | Not Active | 92 | 90.5 |  | 13.9 | 9.9 | Activity [4]: Non-Toxic; Activity [8]: Non-Toxic |
